Key:
[1] = Solubility of the compound in DMSO; type: physicochemical
[2] = Permeability of the compound at 10 uM after 5 hrs by PAMPA; type: ADME; details: read-out: permeability
Summary of the method: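 Parallel artificial membrane permeability assay reported as effective permeability Pe (10−6 cm/s). Pe > 1.5 is taken as high permeability.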

[3] = target: T1, Tyrosyl-DNA phosphodiesterase 2 (Homo sapiens, UniProt O95551); experiment: Inhibition of recombinant human TDP2 using T5PNP as substrate preincubated for 10 mins followed by substrate addition and measured after 30 mins
T1 sequence (O95551 whole entry): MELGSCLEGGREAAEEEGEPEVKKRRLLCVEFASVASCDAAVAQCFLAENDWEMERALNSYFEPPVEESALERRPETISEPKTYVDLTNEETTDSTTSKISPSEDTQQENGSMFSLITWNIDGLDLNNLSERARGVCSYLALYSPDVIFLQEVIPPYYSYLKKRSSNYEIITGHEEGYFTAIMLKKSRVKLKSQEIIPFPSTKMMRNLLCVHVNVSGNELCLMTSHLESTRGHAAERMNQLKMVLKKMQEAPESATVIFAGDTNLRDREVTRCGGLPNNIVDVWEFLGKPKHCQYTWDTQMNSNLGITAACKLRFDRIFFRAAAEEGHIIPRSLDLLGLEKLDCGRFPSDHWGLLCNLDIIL

[4] = tested on: HepG2; experiment: Cytotoxicity against human HepG2 cells after 72 hrs by MTT assay; type: cell-based; details: hepg2, 72 h
Summary of the method: (§1)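 Compounds tested at 50 μM and 100 μM to give CC50. Two independent experiments were run, each in triplicate.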

[5] = tested on: HeLa; experiment: Cytotoxicity against human HeLa cells after 72 hrs by MTT assay; type: cell-based; summary of the method: as §1
[6] = Solubility of the compound in pH 7.4 Tris HCl buffer; type: physicochemical

SMILES	solubility [1]	Papp at 5 h, 10 µM [2] [×10⁻⁶ cm/s]	further results
O=C(Nc1nc2nc(-c3ccccc3)ccn2n1)c1ccccc1	Insoluble		
O=C(Nc1nc2nc(-c3ccccc3)ccn2n1)c1cccc(Br)c1	Insoluble		
O=C(Nc1nc2nc(-c3ccccc3)ccn2n1)c1ccc([N+](=O)[O-])cc1	Insoluble		
NC1=CC(N)=C2C=CC(=O)N=C2C1=O		0.095	IC50 [3]: 1.7 µM
N#Cc1cccc(C(=O)Nc2nc3nc(-c4ccccc4)ccn3n2)c1	Insoluble		
O=C(Nc1nc2cc(-c3cccnc3)ccn2n1)c1cccc(Cl)c1		6.3	CC50 [4]: > 100 µM; CC50 [5]: > 100 µM
O=C(Nc1nc2nc(-c3ccccc3)ccn2n1)c1cccc(C(F)(F)F)c1	Insoluble		
O=C(Nc1nc2nc(-c3ccccc3)ccn2n1)c1cccc([N+](=O)[O-])c1	Soluble	0.16	solubility [6]: Soluble
O=C(Nc1nc2cc(-c3ccccc3)ccn2n1)c1cccc(Cl)c1		0.9	CC50 [4]: > 100 µM; CC50 [5]: > 100 µM
O=C(Nc1nc2cc(-c3ccccc3)ccn2n1)c1cccc([N+](=O)[O-])c1		0.15	
